Results as given in ChEMBL document CHEMBL3352233, “N-[6-(4-butanoyl-5-methyl-1H-pyrazol-1-yl)pyridazin-3-yl]-5-chloro-1-[2-(4-methylpiperazin-1-yl)-2-oxoethyl]-1H-indole-3-carboxamide (SAR216471), a novel intravenous and oral, reversible, and directly acting P2Y12 antagonist” (J Med Chem, 2014).

Columns and labels:
[1] = target: P2Y purinoceptor 12 (Homo sapiens, UniProt Q9H244); test: Displacement of [33P]2MeS-ADP from P2Y12 receptor (unknown origin) transfected in CHO cells after 30 mins by scintillation counting analysis; type: cell-based
P2Y purinoceptor 12, sequence (Q9H244 whole entry): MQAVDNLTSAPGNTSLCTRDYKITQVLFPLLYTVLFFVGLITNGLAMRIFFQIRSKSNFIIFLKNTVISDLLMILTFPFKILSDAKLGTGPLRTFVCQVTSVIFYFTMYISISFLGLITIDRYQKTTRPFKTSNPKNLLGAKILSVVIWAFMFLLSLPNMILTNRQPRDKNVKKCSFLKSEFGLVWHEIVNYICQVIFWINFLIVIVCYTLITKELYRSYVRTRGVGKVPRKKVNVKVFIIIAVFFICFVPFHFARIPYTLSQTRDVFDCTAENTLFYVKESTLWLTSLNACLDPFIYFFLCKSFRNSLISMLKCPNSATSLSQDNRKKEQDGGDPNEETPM
Procedure, shortened: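 P2Y12-expressing CHO cells (35 × 10³/sample) in PBS with 1 mM EDTA and 0.2% BSA are exposed to compound for 30 min. [³³P]2-MeS-ADP (0.16 nM) is then added for 15 min at 20 °C, in triplicate. Filtration separates free from bound ligand, followed by scintillation counting. Nonspecific binding uses 1 mM unlabeled ADP. IC50 comes from a four-parameter logistic fit with asymptotes fixed at 0 and 100. n = 2.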

[2] = Metabolic stability in human liver microsomes assessed as compound metabolism after 20 mins incubation in presence of 1 mM NADPH; type: ADME; conditions: liver microsomes, read-out: Drug metabolism
Procedure, shortened: (§1)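 Hepatic microsomal fractions are incubated with compound for 20 min with 1 mM NADPH. Result is reported as % metabolized, i.e. 100 minus % unchanged compound.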

[3] = Metabolic stability in rat liver microsomes assessed as compound metabolism after 20 mins incubation in presence of 1 mM NADPH; type: ADME; conditions: liver microsomes, read-out: Drug metabolism; procedure, shortened: as §1

Work on `CCCC(=O)c1cnn(-c2ccc(NC(=O)c3cn(CC(=O)NCCN(C)C)c4ccc(C)cc34)cc2)c1C` yielded an IC50 [1] of 92 nM.

For `CCCC(=O)c1cnn(-c2ccc(NC(=O)c3cn(CC(=O)N4CCN(CC(F)(F)F)CC4)c4ccc(C)cc34)cc2)c1C`, the IC50 [1] was 66 nM.

Work on `CCCC(=O)c1cnn(-c2ccc(NC(=O)c3cn(CC(=O)N4CCCN(C)CC4)c4ccc(C)cc34)cc2)c1C` yielded an IC50 [1] of 95 nM.

With `CCCC(=O)c1cnn(-c2ccc(NC(=O)c3cn(CC(=O)N4CC(C)NC(C)C4)c4ccc(C)cc34)cc2)c1C` (stereo unspecified) the IC50 [1] was 102 nM.

For `CCCC(=O)c1cnn(-c2ccc(NC(=O)c3cn(CC(=O)N4CCC(NC)C4)c4ccc(C)cc34)cc2)c1C` (stereo unspecified), the IC50 [1] was 94 nM.

For `CC(=O)c1cnn(-c2ccc(NC(=O)c3cn(CC(=O)N4CCN(C)CC4)c4ccc(Cl)cc34)cc2)c1C`, the metabolised at 20 min [2] was 40%, the IC50 [1] was 143 nM and the metabolised at 20 min [3] was 47%.

`CCCC(=O)c1cnn(-c2ccc(NC(=O)c3cn(CC(=O)N4CCCCC4CN)c4ccc(C)cc34)cc2)c1C` (stereo unspecified) showed an IC50 [1] of 111 nM.

`CCCC(=O)c1cnn(-c2ccc(NC(=O)c3cn(CC(=O)N4C[C@@H]5C[C@@H](O)CN5C[C@@H]4C)c4ccc(C)cc34)cc2)c1C` showed a metabolised at 20 min [2] of 61%, an IC50 [1] of 15 nM and a metabolised at 20 min [3] of 25%.

Compound `CCCC(=O)c1cnn(-c2ccc3c(c2)OCCN3C(=O)c2cn(CC(=O)N3CCN(C)CC3)c3ccc(Cl)cc23)c1C` has an IC50 [1] of 559 nM.

With `CCCC(=O)c1cnn(-c2ccc(NC(=O)c3cn(CC(=O)N4C[C@@H]5C[C@H]4CN5)c4ccc(C)cc34)cc2)c1C` the IC50 [1] was 86 nM.

`CCCC(=O)c1cnn(-c2ccc(N(C)C(=O)c3cn(CC(=O)O)c4ccc(C)cc34)cc2)c1C` showed an IC50 [1] of 304 nM.

`CCCC(=O)c1cnn(-c2cnc(NC(=O)c3cn(CC(=O)N4CCN(C)CC4)c4ccc(Cl)cc34)cn2)c1C` gave an IC50 [1] of 275 nM.

Compound `CCCC(=O)c1cnn(-c2ccc(NC(=O)c3cn(CC(=O)OC)c4ccc(C)cc34)cc2)c1C` has an IC50 [1] of 93 nM.

For `CCCC(=O)c1cnn(-c2ccc(NC(=O)c3cn(CC(=O)N(C)C4CCN(C)C4)c4ccc(C)cc34)cc2)c1C` (stereo unspecified), the IC50 [1] was 47 nM.

For `CCCCN1CCN(C(=O)Cn2cc(C(=O)Nc3ccc(-n4ncc(C(=O)CCC)c4C)cc3)c3cc(C)ccc32)CC1`, the IC50 [1] was 121 nM.

In the case of `CCCC(=O)c1cnn(-c2ccc(NC(=O)c3cn(CC(=O)O)c4cc(C)c(C)cc34)cc2)c1C`, the metabolised at 20 min [2] is reported as 4%, the IC50 [1] is reported as 5.1 nM and the metabolised at 20 min [3] is reported as 2%.

For `CCOC(=O)c1c(C)nn(-c2ccc(NC(=O)Nc3ccccc3OCCCC(=O)O)cc2)c1C`, the IC50 [1] was 80 nM.

With `CCCC(=O)c1cnn(-c2ccc(NC(=O)c3cn(CC(=O)N4CCN(CC)CC4)c4ccc(C)cc34)cc2)c1C` the IC50 [1] was 66 nM.

Work on `CCCC(=O)c1cnn(-c2ccc(NC(=O)c3cn(CC(=O)N4CCN(C)CC4)c4ccc(F)cc34)cc2)c1C` yielded an IC50 [1] of 142 nM.

Compound `CCCC(=O)c1cnn(-c2ccc(NC(=O)c3cn(CC(=O)N4CCNC(C)C4)c4ccc(C)cc34)cc2)c1C` (stereo unspecified) has an IC50 [1] of 46 nM.

Compound `CCCC(=O)c1cnn(-c2ccc(NC(=O)c3cn(CC(=O)N4CCCCC4CN4CCCC4)c4ccc(C)cc34)cc2)c1C` (stereo unspecified) has an IC50 [1] of 100 nM.

`CCCC(=O)c1cnn(-c2ccc(NC(=O)c3cn(CC(=O)N4CCCC(N)C4)c4ccc(C)cc34)cc2)c1C` (stereo unspecified) showed an IC50 [1] of 46 nM.

With `CCCC(=O)c1cnn(-c2ccc(NC(=O)c3cn(CCC(=O)O)c4ccc(C)cc34)cc2)c1C` the IC50 [1] was 7 nM.

`CCCC(=O)c1cnn(-c2ccc(NC(=O)c3cn(CC(=O)O)c4ccc(C)c(C)c34)cc2)c1C` showed an IC50 [1] of 272 nM.

Work on `CCCC(=O)c1cnn(-c2ccc(NC(=O)c3cn(CC(=O)O)c4ccc(C)cc34)cc2)c1C` yielded a metabolised at 20 min [2] of 5%, an IC50 [1] of 0.9 nM and a metabolised at 20 min [3] of 1%.

`CCCC(=O)c1cnn(-c2ccc(NC(=O)c3cn(CC(=O)N4CC5CCN(C)C5C4)c4ccc(C)cc34)cc2)c1C` (stereo unspecified) showed an IC50 [1] of 89 nM.

For `CCCC(=O)c1cnn(-c2ccc(NC(=O)c3cn(CC(=O)N4CCN(C)CC4)c4ccc(C#N)cc34)cc2)c1C`, the IC50 [1] was 76 nM.

`CCCC(=O)c1cnn(-c2ccc(OC(=O)c3cn(CC(=O)N4CCN(C)CC4)c4ccc(Cl)cc34)cc2)c1C` showed an IC50 [1] of 480 nM.

In the case of `CCCC(=O)c1cnn(-c2ccc(NC(=O)c3cn(CC(=O)N4CCN(C)CC4)c4ccc(OC)cc34)cc2)c1C`, the metabolised at 20 min [2] is reported as 68%, the IC50 [1] is reported as 22 nM and the metabolised at 20 min [3] is reported as 63%.

`CCCC(=O)c1cnn(-c2ccc(NC(=O)c3cn(CC(=O)N4CCC(NC)CC4)c4ccc(C)cc34)cc2)c1C` gave an IC50 [1] of 115 nM.

Work on `Cc1c(C(=O)CCC(F)(F)F)cnn1-c1ccc(NC(=O)c2cn(CC(=O)N3CCN(C)CC3)c3ccc(Cl)cc23)cc1` yielded a metabolised at 20 min [2] of 6%, an IC50 [1] of 574 nM and a metabolised at 20 min [3] of 3%.

In the case of `CCCC(=O)c1cnn(-c2ccc(NC(=O)Nc3cc(C)ccc3OCCCC(=O)O)cc2)c1C`, the IC50 [1] is reported as 17 nM.

With `CCCC(=O)c1cnn(-c2ccc(NC(=O)c3cn(CC(=O)NC4CCCN(C)C4)c4ccc(C)cc34)cc2)c1C` (stereo unspecified) the IC50 [1] was 71 nM.

With `CCCC(=O)c1cnn(-c2ccc(NC(=O)c3cn(CC(=O)N4CCN(C)CC4)c4cc(Br)c(C)cc34)cc2)c1C` the IC50 [1] was 118 nM.
